For 16 compounds, Control and Toxicity results are on record in ChEMBL document CHEMBL1131570, “2,5-bis[4-(N-alkylamidino)phenyl]furans as anti-Pneumocystis carinii agents” (J Med Chem, 1998).

Series [1] concerns Rattus norvegicus. In words: The cysts/g of lung (% of control ) is calculated at a dose of 9.1 umol/kg/day against Pneumocystis carinii in rats. Type of series: functional. The procedure, abridged:
(§1)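 Rat *P. carinii* pneumonia model: furan dications given intravenously; lung cysts counted per g of lung tissue and expressed relative to pooled saline-treated control rats.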

Series [2] relates to Rattus norvegicus. Nature of the series: The cysts/g of lung (% of control ) is calculated at a dose of 0.9 umol/kg/day against Pneumocystis carinii in rats. Type of series: functional. The procedure, abridged:
as §1

The nature of series [3]: Toxicity at a dose of 9.1 umol/kg/day against Pneumocystis carinii in rats. The conditions noted are these: rat, in vivo.
Series [4] can be described thus: Toxicity at a dose of 0.9 umol/kg/day against Pneumocystis carinii in rats. The conditions noted are these: rat, in vivo.
Series [5] deals with Rattus norvegicus. In words: The cysts/g of lung (% of control ) is calculated at a dose of 4.8 umol/kg/day against Pneumocystis carinii in rats. Type of series: functional. The procedure, abridged: as §1
In series [6] the test system is Rattus norvegicus. In words: The cysts/g of lung (% of control ) is calculated at a dose of 0.5 umol/kg/day against Pneumocystis carinii in rats. Type of series: functional. The procedure, abridged:
as §1

Series [7] can be described thus: Toxicity at a dose of 0.5 umol/kg/day against Pneumocystis carinii in rats. The conditions noted are these: rat, in vivo.
The nature of series [8]: Toxicity at a dose of 10.8 umol/kg/day against Pneumocystis carinii in rats. The conditions noted are these: rat, in vivo.
The test system of series [9] is Rattus norvegicus. In words: The cysts/g of lung (% of control ) is calculated at a dose of 10.8 umol/kg/day against Pneumocystis carinii in rats. Type of series: functional. The procedure, abridged:
as §1

Series [10] concerns Rattus norvegicus. Nature of the series: The cysts/g of lung (% of control ) is calculated at a dose of 0.2 umol/kg/day against Pneumocystis carinii in rats. The class given is functional. The method, boiled down:
as §1

The nature of series [11]: Toxicity at a dose of 10.6 umol/kg/day against Pneumocystis carinii in rats. The conditions noted are these: rat, in vivo.
For series [12], the system named is Rattus norvegicus. Nature of the series: The cysts/g of lung (% of control ) is calculated at a dose of 10.6 umol/kg/day against Pneumocystis carinii in rats. The class given is functional. The method, boiled down:
as §1

A short description of series [13]: Toxicity at a dose of 0.2 umol/kg/day against Pneumocystis carinii in rats. The conditions noted are these: rat, in vivo.
The test system of series [14] is Rattus norvegicus. In words: The cysts/g of lung (% of control ) is calculated at a dose of 0.3 umol/kg /day against Pneumocystis carinii in rats. The class given is functional. The procedure, abridged:
(§2)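 P. carinii-infected rats dosed intravenously with the furan dication. Cysts were counted per g of lung tissue and expressed as % of the mean count of pooled saline-treated controls (n = 142).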

Series [15] is described as follows: Toxicity at a dose of 2.7 umol/kg/day against Pneumocystis carinii in rats. The conditions noted are these: rat, in vivo.
The nature of series [16]: Toxicity at a dose of 0.03 umol/kg/day against Pneumocystis carinii in rats. The conditions noted are these: rat, in vivo.
Series [17] has as its system Rattus norvegicus. Nature of the series: The cysts/g of lung (% of control ) is calculated at a dose of 2.7 umol/kg/day against Pneumocystis carinii in rats. The class given is functional. The procedure, abridged: as §2
The subject of series [18] is Rattus norvegicus. In words: The cysts/g of lung (% of control ) is calculated at a dose of 0.03 umol/kg /day against Pneumocystis carinii in rats. The class given is functional. The procedure, abridged: as §2
Series [19] is described as follows: Toxicity at a dose of 0.3 umol/kg/day against Pneumocystis carinii in rats. The conditions noted are these: rat, in vivo.
Series [20] is described as follows: Toxicity at a dose of 1.0 umol/kg/day against Pneumocystis carinii in rats. The conditions noted are these: rat, in vivo.
The subject of series [21] is Rattus norvegicus. Nature of the series: The cysts/g of lung (% of control ) is calculated at a dose of 1.0 umol/kg/day against Pneumocystis carinii in rats. Type of series: functional. The method, boiled down:
as §1

The subject of series [22] is Rattus norvegicus. In words: The cysts/g of lung (% of control ) is calculated at a dose of 9.9 umol/kg/day against Pneumocystis carinii in rats. Type of series: functional. The method, boiled down: as §1
Series [23] can be described thus: Toxicity at a dose of 10 umol/kg/day against Pneumocystis carinii in rats. The conditions noted are these: rat, in vivo.
The subject of series [24] is Rattus norvegicus. Nature of the series: The cysts/g of lung (% of control ) is calculated at a dose of 10 umol/kg/day against Pneumocystis carinii in rats. Type of series: functional. The procedure, abridged:
as §1

Series [25] relates to Rattus norvegicus. Nature of the series: The cysts/g of lung (% of control ) is calculated at a dose of 10.4 umol/kg/day against Pneumocystis carinii in rats. The class given is functional. The procedure, abridged: as §1
Series [26] can be described thus: Toxicity at 10.4 a dose of umol/kg/day against Pneumocystis carinii in rats. The conditions noted are these: rat, in vivo.
The nature of series [27]: Toxicity at a dose of 10.4 umol/kg/day against Pneumocystis carinii in rats. The conditions noted are these: rat, in vivo.
Series [28] is described as follows: Toxicity at a dose of 22.0 umol/kg/day against Pneumocystis carinii in rats;. The conditions noted are these: rat, in vivo.
For series [29], the system named is Rattus norvegicus. Nature of the series: The cysts/g of lung (% of control ) is calculated at a dose of 13.3 umol/kg/day against Pneumocystis carinii in rats. Type of series: functional. The method, boiled down:
as §1

Series [30] concerns Rattus norvegicus. In words: The cysts/g of lung (% of control ) is calculated at a dose of 22.0 umol/kg/day against Pneumocystis carinii in rats. Type of series: functional. The procedure, abridged: as §1
The nature of series [31]: Toxicity at a dose of 13.3 umol/kg/day against Pneumocystis carinii in rats. The conditions noted are these: rat, in vivo.
Series [32] can be described thus: Toxicity at a dose of 2.2 umol/kg /day against Pneumocystis carinii in rats. The conditions noted are these: rat, in vivo.
The nature of series [33]: Toxicity at a dose of 1.1 umol/kg / day against Pneumocystis carinii in rats. The conditions noted are these: rat, in vivo.
Series [34] deals with Rattus norvegicus. In words: The cysts/g of lung (% of control ) is calculated at a dose of 0.2 umol/kg /day against Pneumocystis carinii in rats. The class given is functional. The method, boiled down:
as §1

Series [35] relates to Rattus norvegicus. Nature of the series: The cysts/g of lung (% of control ) is calculated at a dose of 1.1 umol/kg/day against Pneumocystis carinii in rats. The class given is functional. The method, boiled down: as §1
In series [36] the test system is Rattus norvegicus. In words: The cysts/g of lung (% of control ) is calculated at a dose of 2.2 umol/kg/day against Pneumocystis carinii in rats. The class given is functional. The procedure, abridged:
as §1

Series [37] is described as follows: Toxicity at a dose of 9.7 umol/kg/day against Pneumocystis carinii in rats;. The conditions noted are these: rat, in vivo.
Series [38] deals with Rattus norvegicus. Nature of the series: The cysts/g of lung (% of control ) is calculated at a dose of 9.7 umol/kg/day against Pneumocystis carinii in rats. Type of series: functional. The method, boiled down: as §1
Series [39] has as its system Rattus norvegicus. In words: The cysts/g of lung (% of control ) is calculated at a dose of 0.9 umol/kg day against Pneumocystis carinii in rats. The class given is functional. The method, boiled down: as §1
For series [40], the system named is Rattus norvegicus. In words: The cysts/g of lung (% of control ) is calculated at a dose of 9.4 umol/kg day against Pneumocystis carinii in rats. The class given is functional. The method, boiled down: as §1
Series [41] is described as follows: Toxicity at a dose of 0.2 umol/kg day against Pneumocystis carinii in rats. The conditions noted are these: rat, in vivo.
Series [42] in a line: Toxicity at a dose of 0.9 umol/kg day against Pneumocystis carinii in rats. The conditions noted are these: rat, in vivo.
Series [43] has as its system Rattus norvegicus. In words: The cysts/g of lung (% of control ) is calculated at a dose of 1.9 umol/kg day against Pneumocystis carinii in rats. Type of series: functional. The method, boiled down: as §1
Series [44] is described as follows: Toxicity at a dose of 1.9 umol/kg day against Pneumocystis carinii in rats. The conditions noted are these: rat, in vivo.
The subject of series [45] is Rattus norvegicus. In words: The cysts/g of lung (% of control ) is calculated at a dose of 0.2 umol/kg day against Pneumocystis carinii in rats. The class given is functional. The procedure, abridged: as §1

For the compound `N=C(NC1CCCCC1)c1ccc(-c2ccc(-c3ccc(C(=N)NC4CCCCC4)cc3)o2)cc1`, the Control is 0.02% in the series on Rattus norvegicus [1] and 26.28% in the series with Rattus norvegicus [2]. The Toxicity in series [3] and in [4] was 0 each time.
With `CCC(CC)NC(=N)c1ccc(-c2ccc(-c3ccc(C(=N)NC(CC)CC)cc3)o2)cc1`, the Control with Rattus norvegicus [5] is given as 24.43%.
For `N=C(NCC1CC1)c1ccc(-c2ccc(-c3ccc(C(=N)NCC4CC4)cc3)o2)cc1`, the Control in the series on Rattus norvegicus [6] is recorded as 3.25%; in the series on Rattus norvegicus [9], 0.24%. Besides, the Toxicity in series [7] and in series [8] was 0 each time.
As for `CCCNC(=N)c1ccc(-c2ccc(-c3ccc(C(=N)NCCC)cc3)o2)cc1`, the Control in the series on Rattus norvegicus [10] is listed as 107.83%; in the series with Rattus norvegicus [12] it was 0.08%. Further, the Toxicity in series [11] and in series [13] was 0 each time.
In the case of `C/N=C(\N)c1ccc(-c2ccc(-c3ccc(/C(N)=N/C)cc3)o2)cc1`, the Control in the series on Rattus norvegicus [10] is 85.37%; in the series on Rattus norvegicus [12] it was 0.16%. This compound also registered a Toxicity in [13] of 0.
With `N=C(N)c1ccc(-c2ccc(-c3ccc(C(=N)N)cc3)o2)cc1` [FURAMIDINE], the values for the Control in the series with Rattus norvegicus [14], with Rattus norvegicus [17] and in the series with Rattus norvegicus [18] were 5.38%, 5.65% and 21.97%, respectively. In addition, the Toxicity in series [15], in [16] and in series [19] was 0 throughout.
`N=C(NC1CCC1)c1ccc(-c2ccc(-c3ccc(C(=N)NC4CCC4)cc3)o2)cc1` had a Toxicity in [20] of 0. Moreover, the Control is recorded as 0.67% with Rattus norvegicus [21] and 0.05% in the series with Rattus norvegicus [22].
For `N=C(NC1CC1)c1ccc(-c2ccc(-c3ccc(C(=N)NC4CC4)cc3)o2)cc1`, the Control in the series on Rattus norvegicus [10] is reported as 129%; with Rattus norvegicus [9] it was 0.03%. Besides, in [13], the Toxicity was 0.
The compound `CC(C)CNC(=N)c1ccc(-c2ccc(-c3ccc(C(=N)NCC(C)C)cc3)o2)cc1` returned a Toxicity in series [23] of 0. Moreover, in the series with Rattus norvegicus [24], the Control is reported as 2.2%.
For `CC/N=C(\N)c1ccc(-c2ccc(-c3ccc(/C(N)=N/CC)cc3)o2)cc1`, the Control in the series on Rattus norvegicus [25] is 0.05%. The compound also registered a Toxicity in series [26] of 0.
In the case of `N=C(NCC1CCCCC1)c1ccc(-c2ccc(-c3ccc(C(=N)NCC4CCCCC4)cc3)o2)cc1`, in [11], the Toxicity is reported as 0. The Control with Rattus norvegicus [12] is recorded as 43.9%.
The compound `N=C(NCCO)c1ccc(-c2ccc(-c3ccc(C(=N)NCCO)cc3)o2)cc1` showed a Toxicity in series [27] of 0. Also, in the series with Rattus norvegicus [25], the Control was 0.6%.
`N=C(N)c1ccc(OCCCCCOc2ccc(C(=N)N)cc2)cc1` [PENTAMIDINE]: the Toxicity result in series [28] was “Local toxicity”; in series [31], 0. Besides, the values for the Control with Rattus norvegicus [29] and in the series with Rattus norvegicus [30] were 0.61% and 1.46%, respectively.
In the case of `CC(C)NC(=N)c1ccc(-c2ccc(-c3ccc(C(=N)NC(C)C)cc3)o2)cc1`, the Toxicity in series [32], in series [33], in [13] and in series [8] was 0 each time. Besides, the Control in the series on Rattus norvegicus [34] is listed as 169%; in the series with Rattus norvegicus [35], 11.73%; with Rattus norvegicus [36] it was 8.41%; in the series on Rattus norvegicus [9], 0.2%.
`CC(C)CC/N=C(\N)c1ccc(-c2ccc(-c3ccc(/C(N)=N/CCC(C)C)cc3)o2)cc1` displayed a Toxicity in series [37] of 0. Also, the Control with Rattus norvegicus [38] is reported as 2.38%.
In the case of `N=C(NC1CCCC1)c1ccc(-c2ccc(-c3ccc(C(=N)NC4CCCC4)cc3)o2)cc1`, the Control with Rattus norvegicus [39] was 0.11%; in the series with Rattus norvegicus [40] it was 0.03%; in the series with Rattus norvegicus [43], 0.08%; in the series on Rattus norvegicus [45] it was 93.5%. Besides, the Toxicity in series [41], in series [42] and in series [44] was 0 each time.
